Experiments:
Type in all cases: functional
Conditions in all cases: read-out: GI
Digitaria sanguinalis [1] = experiment: Herbicidal activity against Digitaria sanguinalis (hairy crabgrass) assessed as root growth inhibition at 50 mg/L applied to germinated seeds measured after 65 hr at 28 degC
Summary of the method: (§1)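 Compounds dissolved in DMF with Tween 20 and diluted in distilled water to an emulsion. Germinated seeds, usually 15 per plate, were placed on two filter papers wetted with test solution in a Petri dish. Plates were kept in the dark for 65 h at 28 (±1) ºC. Root lengths of 10 seeds per plate were measured and averaged. Blank was emulsion without compound; quizalofop-P-ethyl served as control.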

Brassica napus [2] = experiment: Herbicidal activity against Brassica napus (oilseed rape) assessed as root growth inhibition at 10 mg/L applied to germinated seeds measured after 65 hr at 28 degC; summary of the method: as §1
Digitaria sanguinalis [3] = experiment: Herbicidal activity against Digitaria sanguinalis (hairy crabgrass) assessed as root growth inhibition at 100 mg/L applied to germinated seeds measured after 65 hr at 28 degC; summary of the method: as §1
Brassica napus [4] = experiment: Herbicidal activity against Brassica napus (oilseed rape) assessed as root growth inhibition at 100 mg/L applied to germinated seeds measured after 65 hr at 28 degC; summary of the method: as §1
Digitaria sanguinalis [5] = experiment: Herbicidal activity against Digitaria sanguinalis (hairy crabgrass) assessed as root growth inhibition at 10 mg/L applied to germinated seeds measured after 65 hr at 28 degC; summary of the method: as §1
Brassica napus [6] = experiment: Herbicidal activity against Brassica napus (oilseed rape) assessed as root growth inhibition at 50 mg/L applied to germinated seeds measured after 65 hr at 28 degC; summary of the method: as §1

| Structure (SMILES) | inhibition of growth at 50 µg/mL (Digitaria sanguinalis [1]) [%] | inhibition of growth at 10 µg/mL (Brassica napus [2]) [%] | inhibition of growth at 100 µg/mL (Digitaria sanguinalis [3]) [%] | inhibition of growth at 100 µg/mL (Brassica napus [4]) [%] | inhibition of growth at 10 µg/mL (Digitaria sanguinalis [5]) [%] | inhibition of growth at 50 µg/mL (Brassica napus [6]) [%] |
| --- | --- | --- | --- | --- | --- | --- |
| CCCCOC(=O)COc1ccc(Oc2nc(OC)cc(OC)n2)cc1 | 96.9 | 9.5 | 100 | 28.3 | 41.8 | 13.4 |
| CCCCOC(=O)COc1ccc(Oc2nc(C)cc(C)n2)cc1 | 97.6 | 21.5 | 100 | 50.2 | 42.6 | 34.2 |
| CCCOC(=O)COc1ccc(Oc2nc(OC)cc(OC)n2)cc1 | 95.2 | 10.1 | 100 | 15.9 | 32.5 | 13.1 |
| CCOC(=O)COc1ccc(Oc2nc(C)cc(C)n2)cc1 | 98.4 | 14.2 | 100 | 58.4 | 38.5 | 32.7 |
| CCOC(=O)COc1ccc(Oc2nc(OC)cc(OC)n2)cc1 | 96.2 | 13.4 | 100 | 41.1 | 39.9 | 31 |
| COC(=O)COc1ccc(Oc2nc(OC)cc(OC)n2)cc1 | 98.5 | 22.9 | 100 | 39.8 | 42.8 | 34.4 |
| Cc1cc(C)nc(Oc2ccc(OCC(=O)OC(C)C)cc2)n1 | 95.1 | 9.2 | 100 | 26.4 | 35 | 14.3 |
| COc1cc(OC)nc(Oc2ccc(OCC(=O)OC(C)C)cc2)n1 | 96.5 | 14.6 | 100 | 25.1 | 32.7 | 21 |
| COC(=O)COc1ccc(Oc2nc(C)cc(C)n2)cc1 | 97.3 | 11.9 | 100 | 44.7 | 44.7 | 26.7 |
| CCCOC(=O)COc1ccc(Oc2nc(C)cc(C)n2)cc1 | 97.5 | 12.1 | 100 | 54.5 | 36.9 | 33.9 |
| CCOC(=O)[C@@H](C)Oc1ccc(Oc2cnc3cc(Cl)ccc3n2)cc1 [QUIZALOFOP-P-ETHYL] | 95.3 | 33.8 | 100 | 51.2 | 63.5 | 39.2 |
